Laboratory results published in ChEMBL document CHEMBL1123462, “Indolo[2,1-c][1,4]benzodiazepines: a new class of antiallergic agents” (J Med Chem, 1986).

What was measured:
Rattus norvegicus [1] = experiment: Compound was tested for the inhibition of rat passive cutaneous anaphylaxis (PCA) at 10 mg/kg dose ip (1h pretreatment); assay type: functional; conditions: route intraperitoneal
Cavia porcellus [2] = experiment: Compound was tested for the inhibition of guinea pig active lung anaphylaxis (ALA) administered intravenously; assay type: functional; conditions: iv
In short: (§1)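 Guinea pigs were sensitized with egg albumin 1 mg sc plus Bordetella pertussis vaccine adjuvant. Two weeks later: pentobarbital 65 mg/kg ip, then trachea, jugular vein and carotid cannulated. Drug given iv before an iv egg albumin challenge (0.5 mg/kg). Airway resistance (bronchoconstriction) and arterial pressure monitored. %inhibition given as mean ± SE; ED50 iv with 95% confidence limits.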

Rattus norvegicus [3] = experiment: Compound was tested for percent inhibition, at 3.3 mg/kg administered intraperitoneally against histamine by Dunnett's test; assay type: functional; conditions: ip, route intraperitoneal
In short: (§2)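 Male Sprague-Dawley rats were given 0.05 mL of high-titer IgE rat anti-ovalbumin antiserum intradermally. 24 h later: iv ovalbumin plus Evans Blue in saline, with simultaneous intradermal serotonin and histamine. Drug given ip 1 h before antigen. At 30 min, skin was reflected and wheal size and colour scored against a chart. %inhibition = (1 − mean treated/mean control score)×100. Dunnett's test, p ≤ 0.05.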

Cavia porcellus [4] = experiment: Compound was tested for the inhibition of guinea pig active lung anaphylaxis (ALA) at 0.01 mg/kg iv; assay type: functional; in short: as §1
Rattus norvegicus [5] = experiment: Compound was tested for percent inhibition, at 3.3 mg/kg administered intraperitoneally against rat passive cutaneous anaphylaxis by Dunnett's test; assay type: functional; conditions: ip, route intraperitoneal; in short: as §2
Cavia porcellus [6] = experiment: Inhibition of guinea pig ALA at a dose of 1 mg/kg after 1 hr postdosing intraperitoneally 1 h; assay type: functional; conditions: ip, route intraperitoneal
In short: (§3)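 Guinea pigs were sensitized with egg albumin 1 mg sc plus pertussis vaccine adjuvant. Two weeks later they were anesthetized (pentobarbital 65 mg/kg ip) and cannulated. Drug was given ip or orally at 1 mg/kg. Challenge with egg albumin 0.5 mg/kg iv at 1, 7, 8 or 24 h post-dose, with bronchoconstriction measured. %inhibition given as mean ± SD.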

Cavia porcellus [7] = experiment: Inhibition of guinea pig ALA at a dose of 1 mg/kg after 24 hr postdosing intraperitoneally; assay type: functional; conditions: ip, route intraperitoneal; in short: as §3
Rattus norvegicus [8] = experiment: Compound was tested for percent inhibition, at 3.3 mg/kg administered intraperitoneally against serotonin by Dunnett's test; assay type: functional; conditions: ip, route intraperitoneal; in short: as §2
Cavia porcellus [9] = experiment: Inhibition of guinea pig ALA at a dose of 1 mg/kg after 24 hr postdosing orally; assay type: functional; conditions: route oral; in short: as §3
Cavia porcellus [10] = experiment: Inhibition of guinea pig ALA at a dose of 1 mg/kg after 1 hr postdosing orally 1 h; assay type: functional; conditions: route oral; in short: as §3
Rattus norvegicus [11] = experiment: Compound was tested for percent inhibition, at 0.37 mg/kg administered intraperitoneally against serotonin by Dunnett's test; assay type: functional; conditions: ip, route intraperitoneal; in short: as §2
Rattus norvegicus [12] = experiment: Compound was tested for the inhibition of rat passive cutaneous anaphylaxis (PCA) at 0.37 mg/kg dose ip (1h pretreatment); assay type: functional; conditions: route intraperitoneal; in short: as §2
Rattus norvegicus [13] = experiment: Compound was tested for the inhibition of rat passive cutaneous anaphylaxis (PCA) administered intraperitoneally; assay type: functional; conditions: ip; in short: as §2
Rattus norvegicus [14] = experiment: Compound was tested for percent inhibition, at 0.37 mg/kg administered intraperitoneally against histamine; assay type: functional; conditions: ip, route intraperitoneal; in short: as §2
Cavia porcellus [15] = experiment: Inhibition of guinea pig ALA at a dose of 1 mg/kg after 7 hr postdosing intraperitoneally; assay type: functional; conditions: ip, route intraperitoneal; in short: as §3
Cavia porcellus [16] = experiment: Inhibition of guinea pig ALA at a dose of 1 mg/kg after 8 hr postdosing orally; assay type: functional; conditions: route oral; in short: as §3
Rattus norvegicus [17] = experiment: Compound was tested […] for the inhibition of serotonin release in rat peritoneal cell; assay type: functional
Rattus norvegicus [18] = experiment: Compound was tested for the inhibition of rat passive cutaneous anaphylaxis (PCA) Dose administered intraperitoneally; assay type: functional; in short: as §2
Cavia porcellus [19] = experiment: Compound was tested for the inhibition of guinea pig active lung anaphylaxis (ALA) Dose administered intravenously; assay type: functional; in short: as §1
Cavia porcellus [20] = experiment: Percent inhibition at a dose of 1 mg/kg at given time postdosing orally 24 h; assay type: functional; conditions: route oral; in short: as §3
Cavia porcellus [21] = experiment: Percent inhibition at a dose of 1 mg/kg at given time postdosing intraperitoneally 24 h; assay type: functional; conditions: ip, route intraperitoneal; in short: as §3
Cavia porcellus [22] = experiment: Percent inhibition at a dose of 1 mg/kg at given time postdosing orally 1 h; assay type: functional; conditions: route oral; in short: as §3
Rattus norvegicus [23] = experiment: Compound was tested for percent inhibition, at 1.1 mg/kg administered intraperitoneally against serotonin by Dunnett's test; assay type: functional; conditions: ip, route intraperitoneal; in short: as §2
Rattus norvegicus [24] = experiment: Compound was tested for percent inhibition, at 1.1 mg/kg administered intraperitoneally against histamine; assay type: functional; conditions: ip, route intraperitoneal; in short: as §2
Cavia porcellus [25] = species on record: Cavia porcellus; experiment: Compound was tested for the inhibition of guinea pig active lung anaphylaxis (ALA) Percent inhibition; assay type: functional; in short: as §1
Cavia porcellus [26] = experiment: Percent inhibition at a dose of 1 mg/kg at given time postdosing intraperitoneally 7 h; assay type: functional; conditions: ip, route intraperitoneal; in short: as §3
Rattus norvegicus [27] = experiment: Compound was tested […] for the inhibition of serotonin release in rat peritoneal cell
Cavia porcellus [28] = experiment: Percent inhibition at a dose of 1 mg/kg at given time postdosing intraperitoneally 1 h; assay type: functional; conditions: ip, route intraperitoneal; in short: as §3
Cavia porcellus [29] = experiment: Percent inhibition at a dose of 1 mg/kg at given time postdosing orally 8 h; assay type: functional; conditions: route oral; in short: as §3
Rattus norvegicus [30] = species on record: Rattus norvegicus; experiment: Compound was tested for the inhibition of rat passive cutaneous anaphylaxis (PCA) Percent inhibition; assay type: functional; in short: as §2
Cavia porcellus [31] = experiment: Compound was tested for the inhibition of guinea pig active lung anaphylaxis (ALA) at 1 mg/kg iv; assay type: functional; in short: as §1
Cavia porcellus [32] = experiment: Inhibition of guinea pig ALA at a dose of 1 mg/kg 24 hr after postdosing orally; assay type: functional; conditions: route oral; in short: as §3
Cavia porcellus [33] = experiment: Compound was tested for the inhibition of guinea pig active lung anaphylaxis (ALA) at 0.001 mg/kg iv; assay type: functional; in short: as §1
Cavia porcellus [34] = experiment: Inhibition of guinea pig ALA at a dose of 1 mg/kg 7 hr after postdosing intraperitoneally; assay type: functional; conditions: ip, route intraperitoneal; in short: as §3
Cavia porcellus [35] = experiment: Inhibition of guinea pig ALA at a dose of 1 mg/kg 24 hr after postdosing intraperitoneally; assay type: functional; conditions: ip, route intraperitoneal; in short: as §3
Cavia porcellus [36] = experiment: Inhibition of guinea pig ALA at a dose of 1 mg/kg 1 hr after postdosing orally; assay type: functional; conditions: route oral; in short: as §3
Cavia porcellus [37] = experiment: Inhibition of guinea pig ALA at a dose of 1 mg/kg 1 hr after postdosing intraperitoneally; assay type: functional; conditions: ip, route intraperitoneal; in short: as §3
Cavia porcellus [38] = experiment: Inhibition of guinea pig ALA at a dose of 1 mg/kg 8 hr after postdosing orally; assay type: functional; conditions: route oral; in short: as §3

Compound | inhibition in vivo at 10 mg/kg (Rattus norvegicus [1]) [%] | ED50 (Cavia porcellus [2]) [mg/kg] | inhibition in vivo at 3.3 mg/kg (Rattus norvegicus [3]) [%] | inhibition in vivo at 3.3 mg/kg (Rattus norvegicus [5]) [%] | inhibition in vivo at 3.3 mg/kg (Rattus norvegicus [8]) [%] | inhibition in vivo at 0.37 mg/kg (Rattus norvegicus [11]) [%] | inhibition in vivo at 0.37 mg/kg (Rattus norvegicus [12]) [%] | ED50 (Rattus norvegicus [13]) [mg/kg] | inhibition in vivo at 0.37 mg/kg (Rattus norvegicus [14]) [%] | IC50 (Rattus norvegicus [17]) [µM] | further results
OC1CCN(C2=Nc3ccccc3Cn3c2cc2ccccc23)CC1 | 40.2 | – | – | – | – | – | – | – | – | – | –
CN1CCN(C2=Nc3ccccc3Cn3c2cc2ccccc23)CC1 | – | 0.01 | 63.3 | 100 | 65.9 | 50.9 | 93.6 | 0.19 | 58.2 | 15.9 | inhibition in vivo at 0.01 mg/kg (Cavia porcellus [4]): 41%; inhibition in vivo at 1 mg/kg (Cavia porcellus [6]): 74%; inhibition in vivo at 1 mg/kg (Cavia porcellus [7]): 26%; inhibition in vivo at 1 mg/kg (Cavia porcellus [9]): 61%; inhibition in vivo at 1 mg/kg (Cavia porcellus [10]): 51%; inhibition in vivo at 1 mg/kg (Cavia porcellus [15]): 75%; inhibition in vivo at 1 mg/kg (Cavia porcellus [16]): 87%
c1ccc2c(c1)Cn1c(cc3ccccc31)C(N1CCCCC1)=N2 | 27.4 | – | – | – | – | – | – | – | – | – | –
O=c1[nH]c2ccccc2n1CCCN1CCN(C(c2ccccc2)c2ccccc2)CC1 [OXATOMIDE] | – | – | 49.3 | 100 | 46.5 | – | – | 1.2 | – | – | Dose (Rattus norvegicus [18]): 1.1 mg/kg; Dose (Cavia porcellus [19]): 1 mg/kg; inhibition in vivo at 1 mg/kg (Cavia porcellus [20]): 25%; inhibition in vivo at 1 mg/kg (Cavia porcellus [21]): 10.6%; inhibition in vivo at 1 mg/kg (Cavia porcellus [22]): -5%; inhibition in vivo at 1.1 mg/kg (Rattus norvegicus [23]): 35.1%; inhibition in vivo at 1.1 mg/kg (Rattus norvegicus [24]): 38%; Inhibition (Cavia porcellus [25]): 43%; inhibition in vivo at 1 mg/kg (Cavia porcellus [26]): 54%; IC50 (Rattus norvegicus [27]): 20.1 µM; inhibition in vivo at 1 mg/kg (Cavia porcellus [28]): 16%; inhibition in vivo at 1 mg/kg (Cavia porcellus [29]): 45%; Inhibition (Rattus norvegicus [30]): 69.1%
c1ccc2c(c1)Cn1c(cc3ccccc31)C(N1CCNCC1)=N2 | – | – | 55.7 | 92.7 | 65.8 | 44.5 | 52 | 0.43 | 14.2 | 7.38 | inhibition in vivo at 1 mg/kg (Cavia porcellus [31]): 82%
CN1CCC(=C2c3ccccc3CC(=O)c3sccc32)CC1 [KETOTIFEN] | – | 0.002 | 62.5 | 92.4 | 35.3 | 14.8 | 63.3 | 0.32 | 64.6 | 22.9 | inhibition in vivo at 1 mg/kg (Cavia porcellus [32]): 37%; inhibition in vivo at 0.001 mg/kg (Cavia porcellus [33]): 57%; inhibition in vivo at 1 mg/kg (Cavia porcellus [34]): 68%; inhibition in vivo at 1 mg/kg (Cavia porcellus [35]): 6.5%; inhibition in vivo at 1 mg/kg (Cavia porcellus [36]): 68%; inhibition in vivo at 1 mg/kg (Cavia porcellus [37]): 82%; inhibition in vivo at 1 mg/kg (Cavia porcellus [38]): 73%
